Assay results published in ChEMBL document CHEMBL4004831, “Naphthalene diimide-polyamine hybrids as antiproliferative agents: Focus on the architecture of the polyamine chains” (Eur J Med Chem, 2017).
Values after ≈ are worked out from the molar mass of the structure shown.

Legend:
[1] = biological target: DNA topoisomerase 2-alpha (Homo sapiens, UniProt P11388); test: Inhibition of human topoisomerase-2alpha-mediated relaxation of supercoiled pBR322 DNA after 1 hr by ethidium bromide staining based agarose gel electrophoresis
How it was run: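 Supercoiled pBR322 was incubated with compound (0.5–100) and 1 U human topoisomerase IIα in enzyme buffer for 1 h at 37 °C. Reactions were stopped with Tris/EDTA/NaCl loading buffer (pH 8.0) and run on 1% agarose in TAE with 0.1% SDS (4.9 V/cm, 90 min), then stained with ethidium bromide. IC50 is the concentration reducing relaxation activity by 50%.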

[2] = Stabilization of 5'Dabcyl/3'FAM labeled duplex DNA (unknown origin) assessed as increase in melting temperature at 2.5 uM pretreated for 5 mins at 30 degreeC followed by 5 mins incubation at 95 degreeC by fluorescence assay
How it was run: (§1)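 FRET melting in LiP buffer (10 mM LiOH, 50 mM KCl, pH 7.0 with H3PO4), ex 488 nm, em 520 nm. Samples were held 5 min at 30 °C, heated at 1 °C/min to 95 °C, held 5 min, then re-annealed. Tm came from first derivatives; ΔTm = shift with ligand at 2.5; at least three runs.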

Thermus aquaticus = test: Inhibition of Thermus aquaticus DNA polymerase-mediated amplification of fragment of pBR322 by PCR
How it was run: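 PCR amplification of a pBR322 fragment by Taq polymerase with increasing compound (0.25–40) for 25 cycles: 94 °C, 58 °C and 72 °C, 30 s each. Products were run on 2% agarose in 0.5X TBE (4.2 V/cm, 1.5 h) and stained with ethidium bromide. IC50 is the concentration halving activity; MIC is the lowest concentration that suppresses activity.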

Homo sapiens = species on record: Homo sapiens; test: Stabilization of 5'Dabcyl/3'FAM labeled human telomeric sequence G-quadruplex DNA assessed as increase in melting temperature at 2.5 uM pretreated for 5 mins at 30 degreeC followed by 5 mins incubation at 95 degreeC by fluorescence assay; how it was run: as §1

DNA topoisomerase 2-alpha, sequence (P11388 whole entry): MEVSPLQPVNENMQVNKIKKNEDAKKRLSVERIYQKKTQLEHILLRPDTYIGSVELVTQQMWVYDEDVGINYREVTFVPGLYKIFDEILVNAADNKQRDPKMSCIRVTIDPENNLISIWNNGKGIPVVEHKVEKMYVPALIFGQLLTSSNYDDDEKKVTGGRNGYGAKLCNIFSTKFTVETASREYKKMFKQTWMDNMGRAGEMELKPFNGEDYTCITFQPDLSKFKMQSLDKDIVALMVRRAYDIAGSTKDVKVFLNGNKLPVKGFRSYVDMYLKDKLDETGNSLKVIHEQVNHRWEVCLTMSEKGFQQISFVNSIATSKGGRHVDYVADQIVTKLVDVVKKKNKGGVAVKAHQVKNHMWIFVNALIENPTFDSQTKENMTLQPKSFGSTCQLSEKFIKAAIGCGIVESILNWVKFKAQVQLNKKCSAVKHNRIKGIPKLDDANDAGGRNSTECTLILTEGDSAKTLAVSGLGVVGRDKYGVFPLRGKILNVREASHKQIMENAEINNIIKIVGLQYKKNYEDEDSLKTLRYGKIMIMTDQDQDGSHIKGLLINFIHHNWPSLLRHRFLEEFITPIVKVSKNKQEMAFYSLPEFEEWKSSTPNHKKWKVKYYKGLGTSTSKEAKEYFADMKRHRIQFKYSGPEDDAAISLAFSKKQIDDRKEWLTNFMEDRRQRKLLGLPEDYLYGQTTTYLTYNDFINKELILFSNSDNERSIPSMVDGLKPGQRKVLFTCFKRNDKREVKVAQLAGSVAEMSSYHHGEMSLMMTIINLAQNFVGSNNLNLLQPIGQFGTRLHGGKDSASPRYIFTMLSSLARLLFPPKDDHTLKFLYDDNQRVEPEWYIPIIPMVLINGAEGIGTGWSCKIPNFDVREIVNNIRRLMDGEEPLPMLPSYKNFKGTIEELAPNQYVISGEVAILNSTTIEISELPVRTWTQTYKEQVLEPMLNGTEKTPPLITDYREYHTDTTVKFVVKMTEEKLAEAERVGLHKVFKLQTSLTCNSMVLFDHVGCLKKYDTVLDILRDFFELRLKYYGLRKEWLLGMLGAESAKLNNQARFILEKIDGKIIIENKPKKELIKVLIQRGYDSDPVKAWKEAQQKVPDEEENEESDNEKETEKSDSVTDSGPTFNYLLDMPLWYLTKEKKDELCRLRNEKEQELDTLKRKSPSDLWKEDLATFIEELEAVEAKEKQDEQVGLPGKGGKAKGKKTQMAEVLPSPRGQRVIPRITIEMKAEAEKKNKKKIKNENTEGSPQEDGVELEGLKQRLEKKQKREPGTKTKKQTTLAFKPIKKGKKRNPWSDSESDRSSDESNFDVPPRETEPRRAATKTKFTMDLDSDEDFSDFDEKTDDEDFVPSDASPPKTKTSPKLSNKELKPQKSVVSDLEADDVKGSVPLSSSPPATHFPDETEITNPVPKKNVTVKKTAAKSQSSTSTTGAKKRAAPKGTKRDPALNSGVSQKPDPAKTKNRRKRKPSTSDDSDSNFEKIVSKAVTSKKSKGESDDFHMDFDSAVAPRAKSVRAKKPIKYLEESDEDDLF

IC50 [1] [µM]	ΔTm [2] [°C]	MIC (Thermus aquaticus) [µM]	ΔTm (Homo sapiens) [°C]	Compound
6	8.4	10 (≈ 6.21 µg/mL)	20.5	COc1ccccc1CNCCCN1C(=O)c2ccc3c4c(ccc(c24)C1=O)C(=O)N(CCCNCc1ccccc1OC)C3=O
–	12.2	–	16.3	COc1ccccc1CNCCCN1C(=O)c2ccc3c4c(ccc(c24)C1=O)C(=O)N(CCCNCCCNCCCN)C3=O
–	12.6	–	13.1	COc1ccc(CNCCCN2C(=O)c3ccc4c5c(ccc(c35)C2=O)C(=O)N(CCCNCCCCNCCCN)C4=O)c(OC)c1OC
